# In paper PMC9057999 (RSC Advances, 2020):
# Like-named read-outs stand apart in the source and are kept apart here.
# Columns and labels:
# [1] = tested on: PC-3 cells; assay: MTT cytotoxicity assay, prostate; format: cell-based, human; conditions: read-out: Prostate (PC-3) IC50
# Method in brief: (§1)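 Human Colo-205, PC-3, THP-1 and A549 cancer cells and normal epithelial fR-2 cells were grown in RPMI-1640 or DMEM with 10% fetal calf serum, penicillin and streptomycin, at 37 °C in 5.0% CO2. After overnight attachment, cells were exposed to 0.07, 0.7, 7.0 and 70.0 μM test compound for 24 h, then to MTT (250 μg mL−1) for 3–4 h. OD was read at 570 nm. Growth (%) = test OD/untreated OD × 100. IC50 was taken from concentration–growth curves as the mean of triplicates.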
# [2] = tested on: fR-2 cells; assay: MTT cytotoxicity assay, normal epithelial cell line; format: cell-based; conditions: read-out: Normal (fR-2) IC50
# Method in brief: as §1
# [3] = tested on: THP-1 cells; assay: MTT cytotoxicity assay, leukemia; format: cell-based, human; conditions: read-out: Leukemia (THP-1) IC50
# Method in brief: as §1
# [4] = tested on: A549 cells; assay: MTT cytotoxicity assay, lung; format: cell-based, human; conditions: read-out: Lung (A549) IC50
# Method in brief: as §1
# [5] = tested on: Colo-205 cells; assay: MTT cytotoxicity assay, colon; format: cell-based, human; conditions: read-out: Colon (Colo-205) IC50
# Method in brief: as §1
# [6] = tested on: Colo-205, PC-3, THP-1, A549 and fR-2 cells; assay: MTT cytotoxicity assay, statements on the whole cell line panel; format: cell-based; conditions: Homo sapiens, 24 h, read-out: IC50 values (all tested cell lines)
# Method in brief: as §1
# [7] = MTT, 24 h treatment, n = 3, mean ± SD
structure (smiles),measurement,setting,value
"CCOC(=O)C1=C(C)NC(=O)NC1/C=C/c1ccc2c(c1)OCO2 (stereo not drawn) [Compound 20a, Ethyl-4-((E)-2-(benzo[d][1,3]dioxol-6-yl)vinyl)-1,2,3,4-tetrahydro-6-methyl-2-oxo pyrimidine-5-carboxylate]",IC50,[1]; [7],> 70 µM
same,IC50,[2]; [7],68.7 ± 1.1 µM
same,IC50,[3]; [7],> 70 µM
same,IC50,[4]; [7],> 70 µM
same,IC50,[5]; [7],23.4 ± 1.4 µM
"CCOC(=O)C1=C(C)NC(=O)NC1C=Cc1cccc(O)c1 (stereo not drawn) [Compound 10a, Ethyl-4-(3-hydroxystyryl)-1,2,3,4-tetrahydro-6-methyl-2-oxopyrimidine-5-carboxylate]",IC50,"[1]; Homo sapiens, PC-3, 24 h",29.4 ± 1.2 µM
same,IC50,"[2]; FR2, 24 h",> 70 µM
same,IC50,"[3]; Homo sapiens, THP-1, 24 h",42.1 ± 1.7 µM
same,IC50,"[4]; Homo sapiens, A549, 24 h",> 70 µM
same,IC50,"[5]; Homo sapiens, COLO 205, 24 h",> 70 µM
"CCOC(=O)C1=C(C)NC(=O)NC1C1=C(Cl)c2ccccc2CC1 (stereo not drawn) [Compound 12a, Ethyl-4-(1-chloro-3,4-dihydronaphthalen-2-yl)-6-methyl-2-oxo-1,2,3,4-tetrahydropyrimidine-5-carboxylate]",IC50,"[1]; Homo sapiens, PC-3, 24 h",> 70 µM
same,IC50,[6],> 70 µM
same,IC50,"[2]; FR2, 24 h",> 70 µM
same,IC50,"[3]; Homo sapiens, THP-1, 24 h",> 70 µM
same,IC50,"[4]; Homo sapiens, A549, 24 h",> 70 µM
same,IC50,"[5]; Homo sapiens, COLO 205, 24 h",> 70 µM
"CCOC(=O)C1=C(C)NC(=O)NC1C=Cc1cc(OC)c(OC)c(OC)c1 (stereo not drawn) [Compound 18a, Ethyl 4-(3,4,5-trimethoxystyryl)-1,2,3,4-tetrahydro-6-methyl-2-oxopyrimidine-5-carboxylate]",IC50,"[1]; Homo sapiens, PC-3, 24 h",> 70 µM
same,IC50,[6],> 70 µM
same,IC50,"[2]; FR2, 24 h",> 70 µM
same,IC50,"[3]; Homo sapiens, THP-1, 24 h",> 70 µM
same,IC50,"[4]; Homo sapiens, A549, 24 h",> 70 µM
same,IC50,"[5]; Homo sapiens, COLO 205, 24 h",> 70 µM
"CCOC(=O)C1=C(C)NC(=O)NC1c1ccc2c(c1)OCO2 (stereo not drawn) [Compound 21a, Ethyl-4-(benzo[d][1,3]dioxol-6-yl)-1,2,3,4-tetrahydro-6-methyl-2-oxopyrimidine-5-carboxylate]",IC50,"[1]; Homo sapiens, PC-3, 24 h",> 70 µM
same,IC50,"[2]; FR2, 24 h",> 70 µM
same,IC50,"[3]; Homo sapiens, THP-1, 24 h",> 70 µM
same,IC50,"[4]; Homo sapiens, A549, 24 h",> 70 µM
same,IC50,"[5]; Homo sapiens, COLO 205, 24 h",48.1 ± 2.1 µM
"O=c1[nH]cc(F)c(=O)[nH]1 [5-Fluorouracil, reference compound]",IC50,"[2]; FR2, 24 h",335 ± 3.8 µM
same,IC50,"[5]; Homo sapiens, COLO 205, 24 h",33.9 ± 1.9 µM
"COc1cccc2c1C(=O)c1c(O)c3c(c(O)c1C2=O)C[C@@](O)(C(=O)CO)C[C@@H]3O[C@H]1C[C@H](N)[C@H](O)[C@H](C)O1 [Doxorubicin, reference compound]",IC50,"[3]; Homo sapiens, THP-1, 24 h",0.018 ± 0.004 µM
"CCCCCCC1NC(=O)NC(C)=C1C(=O)OCC (stereo not drawn) [Compound 9a, Ethyl-4-hexyl-1,2,3,4-tetrahydro-6-methyl-2-oxo-pyrimidine-5-carboxylate]",IC50,"[1]; Homo sapiens, PC-3, 24 h",> 70 µM
same,IC50,[6],> 70 µM
same,IC50,"[2]; FR2, 24 h",> 70 µM
same,IC50,"[3]; Homo sapiens, THP-1, 24 h",> 70 µM
same,IC50,"[4]; Homo sapiens, A549, 24 h",> 70 µM
same,IC50,"[5]; Homo sapiens, COLO 205, 24 h",> 70 µM
"CCOC(=O)C1=C(C)NC(=O)NC1C=Cc1cccc(OC)c1OC (stereo not drawn) [Compound 17a, Ethyl 4-(2,3-dimethoxystyryl)-1,2,3,4-tetrahydro-6-methyl-2-oxopyrimidine-5-carboxylate]",IC50,"[1]; Homo sapiens, PC-3, 24 h",47.9 ± 2.1 µM
same,IC50,"[2]; FR2, 24 h",> 70 µM
same,IC50,"[3]; Homo sapiens, THP-1, 24 h",> 70 µM
same,IC50,"[4]; Homo sapiens, A549, 24 h",26.4 ± 1.1 µM
same,IC50,"[5]; Homo sapiens, COLO 205, 24 h",38.2 ± 1.4 µM
"CCOC(=O)C1=C(C)NC(=O)NC1c1ccc2c(c1)CCC(C)(C)O2 (stereo not drawn) [Compound 14a, Ethyl-1,2,3,4-tetrahydro-6-methyl-4-(2,2-dimethylchroman-6-yl)-2-oxo-pyrimidine-5-carboxylate]",IC50,"[1]; Homo sapiens, PC-3, 24 h",> 70 µM
same,IC50,"[2]; FR2, 24 h",> 70 µM
same,IC50,"[3]; Homo sapiens, THP-1, 24 h",> 70 µM
same,IC50,"[4]; Homo sapiens, A549, 24 h",> 70 µM
same,IC50,"[5]; Homo sapiens, COLO 205, 24 h",> 70 µM
"CCOC(=O)C1=C(C)NC(=O)NC1/C(CC(=O)OC)=C(\Cl)c1ccc(OC)c(OC)c1 (stereo not drawn) [Compound 13a, Ethyl-4-((Z)-3-(methoxycarbonyl)-1-chloro-1-(3,4-dimethoxyphenyl)prop-1-en-2-yl)-1,2,3,4-tetrahydro-6-methyl-2-oxopyrimidine-5-carboxylate]",IC50,"[1]; Homo sapiens, PC-3, 24 h",35.4 ± 2.2 µM
same,IC50,"[2]; FR2, 24 h",67.6 ± 2.5 µM
same,IC50,"[3]; Homo sapiens, THP-1, 24 h",23.2 ± 1.4 µM
same,IC50,"[4]; Homo sapiens, A549, 24 h",30.3 ± 2.9 µM
same,IC50,"[5]; Homo sapiens, COLO 205, 24 h",59.4 ± 1.6 µM
"CCOC(=O)C1=C(C)NC(=O)NC1/C=C\c1ccc2c(c1)CCC(C)(C)O2 (stereo not drawn) [Compound 15a, Ethyl-1,2,3,4-tetrahydro-6-methyl-4-((Z)-2-(2,2-dimethylchroman-6-yl)vinyl)-2-oxo-pyrimidine-5-carboxylate]",IC50,"[1]; Homo sapiens, PC-3, 24 h",> 70 µM
same,IC50,"[2]; FR2, 24 h",> 70 µM
same,IC50,"[3]; Homo sapiens, THP-1, 24 h",> 70 µM
same,IC50,"[4]; Homo sapiens, A549, 24 h",> 70 µM
same,IC50,"[5]; Homo sapiens, COLO 205, 24 h",27.3 ± 1.8 µM
"CCCCC1NC(=O)NC(C)=C1C(=O)OCC (stereo not drawn) [Compound 7a, Ethyl 4-butyl-1,2,3,4-tetrahydro-6-methyl-2-oxopyrimidine-5-carboxylate]",IC50,"[1]; Homo sapiens, PC-3, 24 h",> 70 µM
same,IC50,[6],> 70 µM
same,IC50,"[2]; FR2, 24 h",> 70 µM
same,IC50,"[3]; Homo sapiens, THP-1, 24 h",> 70 µM
same,IC50,"[4]; Homo sapiens, A549, 24 h",> 70 µM
same,IC50,"[5]; Homo sapiens, COLO 205, 24 h",> 70 µM
"CCCC1NC(=O)NC(C)=C1C(=O)OCC (stereo not drawn) [Compound 6a, Ethyl 1,2,3,4-tetrahydro-6-methyl-2-oxo-4-propylpyrimidine-5-carboxylate]",IC50,"[1]; Homo sapiens, PC-3, 24 h",> 70 µM
same,IC50,[6],> 70 µM
same,IC50,"[2]; FR2, 24 h",> 70 µM
same,IC50,"[3]; Homo sapiens, THP-1, 24 h",> 70 µM
same,IC50,"[4]; Homo sapiens, A549, 24 h",> 70 µM
same,IC50,"[5]; Homo sapiens, COLO 205, 24 h",> 70 µM
"CC(=O)O[C@H]1C(=O)[C@@]2(C)[C@H]([C@H](OC(=O)c3ccccc3)[C@]3(O)C[C@H](OC(=O)[C@H](O)[C@@H](NC(=O)c4ccccc4)c4ccccc4)C(C)=C1C3(C)C)[C@]1(OC(C)=O)CO[C@@H]1C[C@@H]2O [Paclitaxel, reference compound]",IC50,"[1]; Homo sapiens, PC-3, 24 h",0.048 ± 0.008 µM
same,IC50,"[4]; Homo sapiens, A549, 24 h",5.1 ± 0.4 µM
"CCOC(=O)C1=C(C)NC(=O)NC1C(C)=CCc1cc2oc(=O)ccc2cc1OC (stereo not drawn) [Compound 5a, Ethyl 4-(4-(6-methoxy-2-oxo-2H-chromen-7-yl)but-2-en-2-yl)-6-methyl-2-oxo-1,2,3,4-tetrahydropyrimidine-5-carboxylate]",IC50,"[1]; Homo sapiens, PC-3, 24 h",40.8 ± 1.7 µM
same,IC50,"[2]; FR2, 24 h",68.8 ± 1.1 µM
same,IC50,"[3]; Homo sapiens, THP-1, 24 h",65.8 ± 1.4 µM
same,IC50,"[4]; Homo sapiens, A549, 24 h",67.8 ± 1.7 µM
same,IC50,"[5]; Homo sapiens, COLO 205, 24 h",37.6 ± 1.1 µM
"CCOC(=O)C1=C(C)NC(=O)NC1C=Cc1ccc(OC)cc1OC (stereo not drawn) [Compound 19a, Ethyl-4-(2,4-dimethoxystyryl)-1,2,3,4-tetrahydro-6-methyl-2-oxopyrimidine-5-carboxylate]",IC50,"[1]; Homo sapiens, PC-3, 24 h",> 70 µM
same,IC50,"[2]; FR2, 24 h",> 70 µM
same,IC50,"[3]; Homo sapiens, THP-1, 24 h",> 70 µM
same,IC50,"[4]; Homo sapiens, A549, 24 h",47.8 ± 2.4 µM
same,IC50,"[5]; Homo sapiens, COLO 205, 24 h",33.7 ± 1.8 µM
"CCOC(=O)C1=C(C)NC(=O)NC1C1=Cc2ccccc2CC1 (stereo not drawn) [Compound 11a, Ethyl-4-(3,4-dihydronaphthalen-2-yl)-6-methyl-2-oxo-1,2,3,4-tetrahydropyrimidine-5-carboxylate]",IC50,"[1]; Homo sapiens, PC-3, 24 h",29.3 ± 1.3 µM
same,IC50,"[2]; FR2, 24 h",> 70 µM
same,IC50,"[3]; Homo sapiens, THP-1, 24 h",> 70 µM
same,IC50,"[4]; Homo sapiens, A549, 24 h",> 70 µM
same,IC50,"[5]; Homo sapiens, COLO 205, 24 h",> 70 µM
CCCCCC1NC(=O)NC(C)=C1C(=O)OCC (stereo not drawn) [Compound 8a],IC50,[1]; [7],22.2 ± 1.6 µM
same,IC50,[2]; [7],67.2 ± 1.5 µM
same,IC50,[3]; [7],43.8 ± 1.4 µM
same,IC50,[4]; [7],63.4 ± 1.1 µM
same,IC50,[5]; [7],18.6 ± 1 µM
